PubChem BioAssay AID504382 (The Scripps Research Institute Molecular Screening Center, 2011)
Screen size: about 2,500 compounds; about 460 (18%) were called active. Only a sample is shown. A number with no mark means an inactive call.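 How the source made its calls: active means mean activation above a cutoff of low control average plus 3 SD from the earlier screen (cut at about 12% in these data); inactive means the rest.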

Experiment: IANBD-channel fluorescence artefacts in buffer – biochemical, artefact control for cardiac RTF calcium sensitizer project, confirmation (AID 504382)
Details: IANBD fluorescence interference counterscreen, EC20 Ca2+, at 7.2 µM, hits give high values, scaled: EC20 calcium 0, EC100 calcium 100
Outline: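 Technique: fluorescence, 480/540 nm / Medium: MOPS-based buffer with KCl, MgCl2, EGTA, NTA, DTT, pH 7.2 / Probe or stimulus: calcium at EC20 level, 0.472 mM final / Repeats: triplicate wells per compound / Times: 15 min compound exposure at 25 °C / Measure: compound fluorescence interference relative to control well signal range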

Row | Structure (SMILES) | fluorescence artifact activation
1 | CC(C)(C)NCc1cc(Cl)ccc1OCc1cccs1 | 13.9% (active)
2 | Brc1ccc2[nH]c3nc(SCCN4CCOCC4)nnc3c2c1 | 0.16%
3 | CCN1CCN(Cc2c(O)ccc3c2O/C(=C\C=C\c2ccccc2OC)C3=O)CC1 | 1.64%
4 | COc1ccc(OC)c2[nH]c(=O)c(CCNS(=O)(=O)c3ccc(Cl)cc3)cc12 | -0.04%
5 | Cc1ccc(CN2CCN(Cc3ccc(-n4cccn4)cc3C)CC2CCO)cc1 (stereo not drawn) | 37.2% (active)
6 | CN1CCCN(Cc2cccc3ccccc23)CC1 | 0.24%
7 | N#C/C(=C/c1ccc(N2CCCCC2)o1)C(=O)Nc1ccc2ccccc2c1 | 52.8% (active)
8 | N#C/C(=C\c1ccc(-c2ccc(F)cc2)o1)C(=O)Nc1nc(-c2cccs2)cs1 | 15.1% (active)
9 | O=C(COC(=O)C1(c2ccc(F)cc2)CCCC1)N1CCN(C(=O)c2ccco2)CC1 | 0%
10 | O=C(NCc1cccc(F)c1)c1cccc2c1C(=O)c1ccc(N3CCCC3)cc1S2(=O)=O | -0.02%
11 | O=C(CCN1C(=O)/C(=C/c2ccccc2)SC1=S)NNC(=O)c1cccnc1 | 0.24%
12 | O=C(/C=C/c1ccccc1[N+](=O)[O-])Nc1cccnc1 | 0.87%
13 | COC(C(=O)Nc1c(F)cccc1F)c1ccccc1 (stereo not drawn) | 0.18%
14 | CCOc1ccc(-c2ncncc2-c2ccccc2OC)c(O)c1 | 0.08%
15 | C=C(C)c1cccc(C(C)(C)NC(=O)Nc2cccnc2)c1 | 5%
16 | COc1ccc(C2C(C(=O)c3ccccc3)N3c4ccccc4C=CC3C2[N+](=O)[O-])cc1 (stereo not drawn) | 10.3%
17 | C=CCN(C(=O)CNS(=O)(=O)c1ccccc1)C(C(=O)NCCOC)c1ccncc1 (stereo not drawn) | 0.23%
18 | CC(C(=O)N1CCc2ccccc2C1)N1C(=O)c2ccccc2C1=O (stereo not drawn) | 0.12%
19 | Cc1ccc([C@@H]2C3COCC=C3C(C#N)=C(N)C2(C#N)C#N)o1 (stereo partly drawn) | 0.32%
20 | O=c1nc2c(O)cccn2c2c1c(=O)[nH]c1ccccc12 | 0.02%
21 | N#Cc1cc(C(=O)c2ccccc2O)cn(-c2nccs2)c1=O | 12.1% (active)
22 | O=C(NCc1ccc(F)cc1)c1cccc2c1C(=O)c1ccc(N3CCC(Cc4ccccc4)CC3)cc1S2(=O)=O | 0.01%
23 | COc1cc2c(cc1OC)-c1cc3ccc4c(c3c[n+]1CC2)OCO4 | 0.19%
24 | C=CCOc1ccccc1CNc1cccc(F)c1 | 1.22%

Row | Structure (SMILES) | fluorescence artifact activation
25 | CN1CCc2c(sc3c2C(=O)NC(c2ccccn2)N3)C1 (stereo not drawn) | 0.36%
26 | O=C(Nc1ccc(Cl)cn1)C1COc2ccccc2O1 (stereo not drawn) | 14.7% (active)
27 | Cc1ccc(/C=C2\Oc3c(ccc(O)c3CN3CCN(CCO)CC3)C2=O)cc1 | 4.11%
28 | CCOC(=O)Cc1csc(CC(N)=O)n1 | 2.47%
29 | COc1cc2c3nnc(-c4ccc(F)cc4)c-3cn(Cc3ccc(C)cc3)c2cc1OC | 0.37%
30 | COc1cc(/C=C(\C#N)C(=O)c2c[nH]c3ccccc23)cc(OC)c1O | 0.14%
31 | CC(C)c1ccc(NS(=O)(=O)c2cccc3cccnc23)cc1 | 168% (active)
32 | Cc1cccc(C)c1NC(=O)CN(C1CCCCC1)S(C)(=O)=O | 0.02%
33 | CCN1CC=C2C(C#N)=C(N)C(C#N)(C#N)C(CCc3ccccc3)C2C1 (stereo not drawn) | 0.03%
34 | CCOc1ccc(N(C(=O)CNC(=O)c2ccco2)C(C(=O)NC2CCCC2)c2ccncc2)cc1 (stereo not drawn) | 0.08%
35 | COc1ccc(S(=O)(=O)N2CN(Cc3ccco3)c3nc4ccccc4nc32)cc1 | 37.3% (active)
36 | O=C1c2ccccc2-c2c1cccc2C(=O)N1CCCCCC1 | 0.15%
37 | Cc1cc(NC(=O)CCC(=O)N(CCC(C)C)C(C(=O)NC2CCCC2)c2cccnc2)no1 (stereo not drawn) | 0%
38 | COc1cc(/C=C/c2sc3ccccc3[n+]2CCCS(=O)(=O)[O-])ccc1O | 1.3%
39 | CCNC(=O)COc1ccc(-c2ccccc2)cc1 | 0.09%
40 | CCC(C)n1ncn(-c2ccc(N3CCN(c4ccc(OCC5COC(Cn6cncn6)(c6ccc(Cl)cc6Cl)O5)cc4)CC3)cc2)c1=O (stereo not drawn) | 121% (active)
41 | Cc1cc(O)c(CN(C)C)c2c1C(=O)/C(=C/c1ccco1)O2 | 0%
42 | O=C1CC(c2cccc(Oc3ccccc3)c2)NC(=O)N1 (stereo not drawn) | 0.02%
43 | Fc1ccc(-c2nnc(-c3ccc(Cl)cc3Cl)o2)cc1 | 12.9% (active)
44 | Brc1ccc(-c2cnnc(N3CCCC3)n2)cc1 | 66.5% (active)
45 | Cc1ccc(C(=O)NNC(=O)CSc2nnc(-c3ccncc3)n2-c2ccc(C)cc2)cc1 | 0.09%
46 | COc1ccc(Nc2nc3ccc(C)cc3cc2C#N)c(OC)c1 | 0.04%
47 | COc1cccc2c1C(=O)c1c(O)c3c(c(O)c1C2=O)CC(O)(C(C)=NNC(=O)c1ccc(Cl)c(Cl)c1)CC3OC1CC(N)C(O)C(C)O1 (stereo not drawn) | 0.12%
48 | O=C(C1=C(O)C(=O)N(CCN2CCOCC2)C1c1ccc([N+](=O)[O-])cc1)c1cccs1 (stereo not drawn) | 10.2%
